System: HEK-293T
Assay: Multiplex assay against HEK293T;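 on Population Tubulin-Different-Phenotype (%): share of the cells with healthy nuclei that show this phenotype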
Assay type: toxicity, cell-based
Details: human
Procedure, shortened: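 Compound was added to live cells that had been stained at seeding with Hoechst33342, BioTracker Green Microtubule Cytoskeleton Dye, MitoTracker Red and Annexin V Alexa Fluor 680, and imaging followed on a CQ1 microscope at 37°C and 5% CO2. CellPathfinder machine-learning gating divided cells into Hoechst high-intensity objects or normal cells, normal cells into healthy, pyknosed or fragmented nuclei, and pyknosed cells into mitotic or apoptotic. Tubulin, mitochondrial-mass and membrane-permeability phenotypes are per cents of healthy-nucleus cells.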

[1] = 12 h, 1 µM, compound concentration 1 uM, replicate 1
[2] = 12 h, 1 µM, compound concentration 1 uM, replicate 2
[3] = 12 h, 10 µM, compound concentration 10 uM, replicate 1
[4] = 12 h, 10 µM, compound concentration 10 uM, replicate 2
[5] = 24 h, 1 µM, compound concentration 1 uM, replicate 1
[6] = 24 h, 1 µM, compound concentration 1 uM, replicate 2
[7] = 24 h, 10 µM, compound concentration 10 uM, replicate 1
[8] = 24 h, 10 µM, compound concentration 10 uM, replicate 2
[9] = 48 h, 1 µM, compound concentration 1 uM, replicate 1
[10] = 48 h, 1 µM, compound concentration 1 uM, replicate 2
[11] = 48 h, 10 µM, compound concentration 10 uM, replicate 1
[12] = 48 h, 10 µM, compound concentration 10 uM, replicate 2

## Cc1nc(-c2ccc(-c3ccc(C(=O)N4CCc5cc6c(cc54)C4(CCN(C)CC4)CO6)cc3)c(C)c2)no1 [SB-224289]
[1]
  Population Apoptotic (%): 59%
  Population Fragmented Nuclei (%): 17%
  Population Hoechst High Intensity Objects (%): 14%
  Population Membrane Permeable-Phenotype (%): 2%
  Population Mitochondria Different-Phenotype (%): 94%
  Population Mitotic Cells (%): 40%
  Population Normal (%): 85%
  Population Pyknosed Nuclei (%): 48%
  Population Tubulin-Different-Phenotype (%): 82%
  Total Cell Count: 225
[2]
  Population Apoptotic (%): 24%
  Population Fragmented Nuclei (%): 4%
  Population Healthy Nuclei (%): 34%
  Population Hoechst High Intensity Objects (%): 3%
  Population Membrane Permeable-Phenotype (%): 12%
  Population Mitochondria Different-Phenotype (%): 75%
  Population Mitotic Cells (%): 75%
  Population Normal (%): 96%
  Population Pyknosed Nuclei (%): 60%
  Population Tubulin-Different-Phenotype (%): 66%
  Total Cell Count: 194
[3]
  Population Apoptotic (%): 87%
  Population Fragmented Nuclei (%): 8%
  Population Healthy Nuclei (%): 22%
  Population Hoechst High Intensity Objects (%): 15%
  Population Membrane Permeable-Phenotype (%): 0%
  Population Mitochondria Different-Phenotype (%): 98%
  Population Mitotic Cells (%): 12%
  Population Normal (%): 84%
  Population Pyknosed Nuclei (%): 68%
  Population Tubulin-Different-Phenotype (%): 98%
  Total Cell Count: 320
[4]
  Population Apoptotic (%): 88%
  Population Fragmented Nuclei (%): 3%
  Population Healthy Nuclei (%): 16%
  Population Hoechst High Intensity Objects (%): 9%
  Population Membrane Permeable-Phenotype (%): 4%
  Population Mitochondria Different-Phenotype (%): 95%
  Population Mitotic Cells (%): 11%
  Population Normal (%): 90%
  Population Pyknosed Nuclei (%): 80%
  Population Tubulin-Different-Phenotype (%): 85%
  Total Cell Count: 141
[5]
  Population Apoptotic (%): 67%
  Population Fragmented Nuclei (%): 17%
  Population Healthy Nuclei (%): 35%
  Population Hoechst High Intensity Objects (%): 10%
  Population Membrane Permeable-Phenotype (%): 1%
  Population Mitochondria Different-Phenotype (%): 89%
  Population Mitotic Cells (%): 32%
  Population Normal (%): 89%
  Population Pyknosed Nuclei (%): 46%
  Population Tubulin-Different-Phenotype (%): 63%
  Total Cell Count: 231
[6]
  Population Apoptotic (%): 33%
  Population Fragmented Nuclei (%): 4%
  Population Healthy Nuclei (%): 46%
  Population Hoechst High Intensity Objects (%): 3%
  Population Membrane Permeable-Phenotype (%): 5%
  Population Mitochondria Different-Phenotype (%): 73%
  Population Mitotic Cells (%): 66%
  Population Normal (%): 96%
  Population Pyknosed Nuclei (%): 48%
  Population Tubulin-Different-Phenotype (%): 73%
  Total Cell Count: 232
[7]
  Population Apoptotic (%): 92%
  Population Fragmented Nuclei (%): 8%
  Population Healthy Nuclei (%): 13%
  Population Hoechst High Intensity Objects (%): 18%
  Population Membrane Permeable-Phenotype (%): 2%
  Population Mitochondria Different-Phenotype (%): 100%
  Population Mitotic Cells (%): 7%
  Population Normal (%): 81%
  Population Pyknosed Nuclei (%): 77%
  Population Tubulin-Different-Phenotype (%): 100%
  Total Cell Count: 316
[8]
  Population Apoptotic (%): 97%
  Population Fragmented Nuclei (%): 5%
  Population Healthy Nuclei (%): 24%
  Population Hoechst High Intensity Objects (%): 12%
  Population Membrane Permeable-Phenotype (%): 0%
  Population Mitotic Cells (%): 2%
  Population Normal (%): 88%
  Population Pyknosed Nuclei (%): 70%
  Population Tubulin-Different-Phenotype (%): 93%
  Total Cell Count: 150
[9]
  Population Apoptotic (%): 76%
  Population Fragmented Nuclei (%): 21%
  Population Healthy Nuclei (%): 48%
  Population Hoechst High Intensity Objects (%): 12%
  Population Membrane Permeable-Phenotype (%): 0%
  Population Mitochondria Different-Phenotype (%): 67%
  Population Mitotic Cells (%): 23%
  Population Normal (%): 87%
  Population Pyknosed Nuclei (%): 30%
  Population Tubulin-Different-Phenotype (%): 53%
  Total Cell Count: 261
[10]
  Population Apoptotic (%): 25%
  Population Fragmented Nuclei (%): 4%
  Population Healthy Nuclei (%): 72%
  Population Hoechst High Intensity Objects (%): 4%
  Population Membrane Permeable-Phenotype (%): 2%
  Population Mitochondria Different-Phenotype (%): 45%
  Population Mitotic Cells (%): 75%
  Population Normal (%): 95%
  Population Pyknosed Nuclei (%): 22%
  Population Tubulin-Different-Phenotype (%): 56%
  Total Cell Count: 371
[11]
  Population Apoptotic (%): 92%
  Population Fragmented Nuclei (%): 13%
  Population Healthy Nuclei (%): 10%
  Population Hoechst High Intensity Objects (%): 26%
  Population Membrane Permeable-Phenotype (%): 7%
  Population Mitochondria Different-Phenotype (%): 100%
  Population Mitotic Cells (%): 7%
  Population Normal (%): 73%
  Population Pyknosed Nuclei (%): 75%
  Population Tubulin-Different-Phenotype (%): 82%
  Total Cell Count: 363
[12]
  Population Apoptotic (%): 100%
  Population Fragmented Nuclei (%): 5%
  Population Healthy Nuclei (%): 28%
  Population Hoechst High Intensity Objects (%): 17%
  Population Membrane Permeable-Phenotype (%): 6%
  Population Mitochondria Different-Phenotype (%): 96%
  Population Mitotic Cells (%): 0%
  Population Normal (%): 82%
  Population Pyknosed Nuclei (%): 66%
  Population Tubulin-Different-Phenotype (%): 57%
  Total Cell Count: 139

## O=C1NCN(c2ccccc2)C12CCN(CCCOc1ccc(F)cc1)CC2 [SPIRAMIDE]
[1]
  Population Apoptotic (%): 41%
  Population Fragmented Nuclei (%): 15%
  Population Hoechst High Intensity Objects (%): 12%
  Population Membrane Permeable-Phenotype (%): 4%
  Population Mitochondria Different-Phenotype (%): 81%
  Population Mitotic Cells (%): 58%
  Population Normal (%): 87%
  Population Pyknosed Nuclei (%): 45%
  Population Tubulin-Different-Phenotype (%): 35%
  Total Cell Count: 216
[2]
  Population Apoptotic (%): 11%
  Population Fragmented Nuclei (%): 10%
  Population Healthy Nuclei (%): 38%
  Population Hoechst High Intensity Objects (%): 7%
  Population Membrane Permeable-Phenotype (%): 12%
  Population Mitochondria Different-Phenotype (%): 11%
  Population Mitotic Cells (%): 88%
  Population Normal (%): 92%
  Population Pyknosed Nuclei (%): 50%
  Population Tubulin-Different-Phenotype (%): 20%
  Total Cell Count: 179
[3]
  Population Apoptotic (%): 66%
  Population Fragmented Nuclei (%): 16%
  Population Healthy Nuclei (%): 13%
  Population Hoechst High Intensity Objects (%): 17%
  Population Membrane Permeable-Phenotype (%): 0%
  Population Mitochondria Different-Phenotype (%): 95%
  Population Mitotic Cells (%): 33%
  Population Normal (%): 82%
  Population Pyknosed Nuclei (%): 70%
  Population Tubulin-Different-Phenotype (%): 95%
  Total Cell Count: 210
[4]
  Population Apoptotic (%): 19%
  Population Fragmented Nuclei (%): 3%
  Population Healthy Nuclei (%): 34%
  Population Hoechst High Intensity Objects (%): 2%
  Population Membrane Permeable-Phenotype (%): 7%
  Population Mitochondria Different-Phenotype (%): 55%
  Population Mitotic Cells (%): 80%
  Population Normal (%): 97%
  Population Pyknosed Nuclei (%): 62%
  Population Tubulin-Different-Phenotype (%): 46%
  Total Cell Count: 194
[5]
  Population Apoptotic (%): 50%
  Population Fragmented Nuclei (%): 13%
  Population Healthy Nuclei (%): 57%
  Population Hoechst High Intensity Objects (%): 10%
  Population Membrane Permeable-Phenotype (%): 0%
  Population Mitochondria Different-Phenotype (%): 66%
  Population Mitotic Cells (%): 50%
  Population Normal (%): 89%
  Population Pyknosed Nuclei (%): 28%
  Population Tubulin-Different-Phenotype (%): 34%
  Total Cell Count: 248
[6]
  Population Apoptotic (%): 6%
  Population Fragmented Nuclei (%): 8%
  Population Healthy Nuclei (%): 61%
  Population Hoechst High Intensity Objects (%): 3%
  Population Membrane Permeable-Phenotype (%): 6%
  Population Mitochondria Different-Phenotype (%): 17%
  Population Mitotic Cells (%): 93%
  Population Normal (%): 96%
  Population Pyknosed Nuclei (%): 30%
  Population Tubulin-Different-Phenotype (%): 29%
  Total Cell Count: 207
[7]
  Population Apoptotic (%): 69%
  Population Fragmented Nuclei (%): 17%
  Population Healthy Nuclei (%): 19%
  Population Hoechst High Intensity Objects (%): 17%
  Population Membrane Permeable-Phenotype (%): 5%
  Population Mitochondria Different-Phenotype (%): 97%
  Population Mitotic Cells (%): 30%
  Population Normal (%): 82%
  Population Pyknosed Nuclei (%): 62%
  Population Tubulin-Different-Phenotype (%): 100%
  Total Cell Count: 231
[8]
  Population Apoptotic (%): 21%
  Population Fragmented Nuclei (%): 3%
  Population Healthy Nuclei (%): 54%
  Population Hoechst High Intensity Objects (%): 1%
  Population Membrane Permeable-Phenotype (%): 2%
  Population Mitochondria Different-Phenotype (%): 59%
  Population Mitotic Cells (%): 78%
  Population Normal (%): 98%
  Population Pyknosed Nuclei (%): 42%
  Population Tubulin-Different-Phenotype (%): 59%
  Total Cell Count: 256
[9]
  Population Apoptotic (%): 35%
  Population Fragmented Nuclei (%): 10%
  Population Healthy Nuclei (%): 77%
  Population Hoechst High Intensity Objects (%): 7%
  Population Membrane Permeable-Phenotype (%): 1%
  Population Mitochondria Different-Phenotype (%): 26%
  Population Mitotic Cells (%): 64%
  Population Normal (%): 92%
  Population Pyknosed Nuclei (%): 12%
  Population Tubulin-Different-Phenotype (%): 22%
  Total Cell Count: 484
[10]
  Population Apoptotic (%): 8%
  Population Fragmented Nuclei (%): 4%
  Population Healthy Nuclei (%): 82%
  Population Hoechst High Intensity Objects (%): 2%
  Population Membrane Permeable-Phenotype (%): 7%
  Population Mitochondria Different-Phenotype (%): 7%
  Population Mitotic Cells (%): 91%
  Population Normal (%): 97%
  Population Pyknosed Nuclei (%): 13%
  Population Tubulin-Different-Phenotype (%): 20%
  Total Cell Count: 363
[11]
  Population Apoptotic (%): 59%
  Population Fragmented Nuclei (%): 17%
  Population Healthy Nuclei (%): 30%
  Population Hoechst High Intensity Objects (%): 18%
  Population Membrane Permeable-Phenotype (%): 0%
  Population Mitochondria Different-Phenotype (%): 98%
  Population Mitotic Cells (%): 40%
  Population Normal (%): 81%
  Population Pyknosed Nuclei (%): 51%
  Population Tubulin-Different-Phenotype (%): 89%
  Total Cell Count: 227
[12]
  Population Apoptotic (%): 21%
  Population Fragmented Nuclei (%): 4%
  Population Healthy Nuclei (%): 77%
  Population Hoechst High Intensity Objects (%): 4%
  Population Membrane Permeable-Phenotype (%): 1%
  Population Mitochondria Different-Phenotype (%): 29%
  Population Mitotic Cells (%): 78%
  Population Normal (%): 95%
  Population Pyknosed Nuclei (%): 17%
  Population Tubulin-Different-Phenotype (%): 44%
  Total Cell Count: 383

Source: ChEMBL document CHEMBL4689842, “EUbOPEN Chemogenomics Library wave 1” (2021)
